The IC50 is the concentration at which inhibition is half-maximal.

The experiment addresses Bos taurus Arp2/3 complex (Bos taurus, UniProt A7MB62+P61157). The experiment can be described thus: Pyrene actin polymerization assay. It is filed as biochemical. The following applies: for increase in IC50 relative to 1 / inhibition of Arp2/3 complex (in words): actin polymerization assay; for increase in IC50 relative to 1: compared to 1. Summed up: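 Bovine Arp2/3 complex from calf thymus, activated by human N-WASp-VCA (residues 428-505, E. coli-expressed). Rabbit muscle actin, 30% pyrene-labelled at […], Mg/EGTA-exchanged. Polymerization started by adding Arp2/3 and VCA; final buffer 10 mM imidazole pH 7.0, 50 mM KCl, 1 mM EGTA, 1 mM MgCl2, 1 mM DTT. Read at ex 365/em 407 nm every 10 s for 45 min. Inhibitor tested up to 200 μM. IC50 from a fit of maximal rate (nM actin s⁻¹) versus concentration.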

“Also recorded” adds a separate entry of the source.

As for `Cc1[nH]c2ccccc2c1CCNC(=O)c1cccc(Cl)c1F` [Compound 8, 3-chloro-2-fluoro-N-(2-(2-methyl-1H-indol-3-yl)ethyl)benzamide], 238 ± 91 µM corresponded to half-maximal inhibition (IC50) and the “increase in IC50 relative to 1” value was 15-20 fold.

As for `Cc1[nH]c2ccccc2c1CCNC(=O)c1ccc(O)cc1F` [Compound 2, 2-fluoro-4-hydroxy-N-(2-(2-methyl-1H-indol-3-yl)ethyl)benzamide], the IC50 amounted to 4 ± 1 µM. For the compound `Cc1[nH]c2ccccc2c1CCNC(=O)c1ccc(Cl)cc1` [Compound 7, 4-chloro-N-(2-(2-methyl-1H-indol-3-yl)ethyl)benzamide], the concentration for half-maximal inhibition (IC50) amounted to 181 ± 85 µM, the “inhibition of Arp2/3 complex (in words)” value is recorded as “greatly reduced or no inhibition” and the “increase in IC50 relative to 1” value is 15-20 fold. With `Cc1[nH]c2ccccc2c1CCNC(=O)c1ccc(Cl)cc1F` [Compound 6, 4-chloro-2-fluoro-N-(2-(2-methyl-1H-indol-3-yl)ethyl)benzamide], the IC50 stood at 32 ± 18 µM and the “increase in IC50 relative to 1” value is on record as “approximately 3 fold”.

In the case of `COc1ccc(C(=O)NCCc2c(C)[nH]c3ccccc23)c(F)c1` [Compound 4, 2-fluoro-4-methoxy-N-(2-(2-methyl-1H-indol-3-yl)ethyl)benzamide], the concentration for half-maximal inhibition (IC50) came out at 19 ± 6 µM and the “increase in IC50 relative to 1” value is “nearly double”. For the same compound, the “IC50 relative to 2” value (higher IC50 than 2) was “fivefold”. Consider `Cc1[nH]c2ccc(Cl)cc2c1CCNC(=O)c1ccccc1F` [Compound 3, N-(2-(5-chloro-2-methyl-1H-indol-3-yl)ethyl)-2-fluorobenzamide], for which the IC50 came to 18 ± 5 µM and the “increase in IC50 relative to 1” value is recorded as “nearly double; also recorded: only slightly”.

Take `Cc1[nH]c2ccccc2c1CCNC(=O)c1ccccc1Cl` [Compound 10, 2-chloro-N-(2-(2-methyl-1H-indol-3-yl)ethyl)benzamide]: the “inhibition of Arp2/3 complex (in words)” value is on record as “greatly reduced or no inhibition; also recorded: completely abolishes inhibition”.

Consider `Cc1[nH]c2ccccc2c1CCNC(=O)c1cccc(Cl)c1` [Compound 11, 3-chloro-N-(2-(2-methyl-1H-indol-3-yl)ethyl)benzamide], for which the “inhibition of Arp2/3 complex (in words)” value is “greatly reduced or no inhibition”.

For the origin of these results see publication PMC3531959 (ChemMedChem, 2012).
